Numbered stars: 1 amine (or outer) side, 2 acyl side, 3 side chain; on linkers, the order of the positions; unused ones are H or OH. Bridge positions count the residues as written; N and C are the ends. Square brackets hold non-standard residues; d marks the D form. Peptide text beside a SMILES is read from it. X1 = O=C(CC1(S[*:2])CCCCC1)[*:1]
Organism: Rattus norvegicus
Assay: Effective dose (antagonist) that reduces the response to an agonist (oxytocin) by one-half.
Assay type: functional
Settings: not given
How it was run: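 Isolated estrous rat uterus in Van Dyke-Hastings solution with 0.5 mM Mg²⁺; OT-evoked isometric contractions quantified as integrated peak area. Effective dose taken as molar antagonist concentration halving the agonist response; at least four separate assays.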

Compared with `CC[C@H](C)[C@@H]1NC(=O)[C@@H](Cc2c[nH]c3ccccc23)NC(=O)CC2(CCCCC2)SSC[C@@H](C(=O)N2CCC[C@H]2C(=O)N[C@@H](CCCN=C(N)N)C(=O)NCC(N)=O)NC(=O)[C@H](CC(N)=O)NC(=O)[C@H]([C@@H](C)O)NC1=O` [listing 1 of 2 here], `CC[C@H](C)[C@@H]1NC(=O)[C@@H](Cc2c[nH]c3ccccc23)NC(=O)CC2(CCCCC2)SSC[C@@H](C(=O)N2CCC[C@H]2C(=O)N[C@@H](CCCN=C(N)N)C(=O)NCC(N)=O)NC(=O)[C@H](CC(N)=O)NC(=O)[C@H](C(C)C)NC1=O` [listing 1 of 2 here] is 1.7-fold lower in ED50: 46.8 nM for the first, 26.9 nM for the second.

`CC[C@H](C)[C@@H]1NC(=O)[C@H](Cc2ccccc2)NC(=O)[C@@H](Cc2c[nH]c3ccccc23)NC(=O)CC2(CCCCC2)SSC[C@@H](C(=O)N2CCC[C@H]2C(=O)N[C@@H](CCCN=C(N)N)C(=O)NCC(N)=O)NC(=O)[C@H](CC(N)=O)NC1=O` [listing 1 of 2 here] and `CC[C@H](C)[C@@H]1NC(=O)[C@H](Cc2ccc(Cl)cc2)NC(=O)[C@@H](Cc2c[nH]c3ccccc23)NC(=O)CC2(CCCCC2)SSC[C@@H](C(=O)N2CCC[C@H]2C(=O)N[C@@H](CCCN=C(N)N)C(=O)NCC(N)=O)NC(=O)[C@H](CC(N)=O)NC1=O` [listing 1 of 2 here] are within 1.5-fold of each other in ED50: 30.9 nM for the first, 40.2 nM for the second.

`CC[C@H](C)[C@@H]1NC(=O)[C@H](Cc2ccccc2)NC(=O)[C@@H](Cc2ccccc2)NC(=O)CC2(CCCCC2)SSC[C@@H](C(=O)N2CCC[C@H]2C(=O)N[C@@H](CCCN=C(N)N)C(=O)NCC(N)=O)NC(=O)[C@H](CC(N)=O)NC1=O` ([dF]FINCPRG-NH2; linker N-5 via X1) [listing 1 of 2 here] and `CC[C@H](C)[C@@H]1NC(=O)[C@H](Cc2ccccc2)NC(=O)[C@@H](Cc2c[nH]c3ccccc23)NC(=O)CC2(CCCCC2)SSC[C@@H](C(=O)N2CC=C[C@H]2C(=O)N[C@@H](CCCN=C(N)N)C(=O)NCC(N)=O)NC(=O)[C@H](CC(N)=O)NC1=O` [listing 1 of 2 here] are within 1.5-fold of each other in ED50: 46.6 nM for the first, 38.6 nM for the second.

`CCNC(=O)CNC(=O)[C@H](CCCN=C(N)N)NC(=O)[C@@H]1CCCN1C(=O)[C@@H]1CSSC2(CCCCC2)CC(=O)N[C@H](Cc2c[nH]c3ccccc23)C(=O)N[C@@H](Cc2ccccc2)C(=O)N[C@@H](CCC(N)=O)C(=O)N[C@@H](CC(N)=O)C(=O)N1` [listing 1 of 2 here] and `NC(=O)CC[C@@H]1NC(=O)[C@H](Cc2ccccc2)NC(=O)[C@@H](Cc2c[nH]c3ccccc23)NC(=O)CC2(CCCCC2)SSC[C@@H](C(=O)N2CCC[C@H]2C(=O)N[C@@H](CCCN=C(N)N)C(=O)NCC(N)=O)NC(=O)[C@H](CC(N)=O)NC1=O` [listing 1 of 2 here] are within 1.5-fold of each other in ED50: 32.9 nM for the first, 27 nM for the second.

`CC[C@H](C)[C@@H]1NC(=O)[C@H]([C@@H](C)CC)NC(=O)[C@@H](Cc2c[nH]c3ccccc23)NC(=O)CC2(CCCCC2)SSC[C@@H](C(=O)N2CCC[C@H]2C(=O)N[C@@H](CCCN=C(N)N)C(=O)NCC(N)=O)NC(=O)[C@H](CC(N)=O)NC1=O` [listing 1 of 2 here] gave an ED50 of 35.3 nM.

Organism: Rattus norvegicus
Assay: Antidiuretic potency was evaluated and expressed as effective dose.
Assay type: functional, Urine
Settings: not given
How it was run: (§1)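 Antagonism tested in vivo in water-loaded rats under ethanol anesthesia, with ADH as the agonist standard. The effective dose is the antagonist amount that halves the response to agonist. An in vivo pA₂ was estimated by dividing the effective dose by an assumed volume of distribution of 67 mL/kg. Values reported as mean ± SE.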

`CC[C@H](C)[C@@H]1NC(=O)[C@H](Cc2ccccc2)NC(=O)[C@@H](Cc2c[nH]c3ccccc23)NC(=O)CC2(CCCCC2)SSC[C@@H](C(=O)N2CCC[C@H]2C(=O)N[C@@H](CCCN=C(N)N)C(=O)NCC(N)=O)NC(=O)[C@H](CC(N)=O)NC1=O` [listing 1 of 2 here] and `CC[C@H](C)[C@@H]1NC(=O)[C@@H](Cc2c[nH]c3ccccc23)NC(=O)CC2(CCCCC2)SSC[C@@H](C(=O)N2CCC[C@H]2C(=O)N[C@@H](CCCN=C(N)N)C(=O)NCC(N)=O)NC(=O)[C@H](CC(N)=O)NC(=O)[C@H](CCC(N)=O)NC1=O` ([dW]IQNCPRG-NH2; linker N-5 via X1) [listing 1 of 2 here] cannot be ordered by ED50: 8.3 nM for the first, under 1680 nM for the second.

`CC[C@H](C)[C@@H]1NC(=O)[C@H](Cc2ccccc2)NC(=O)[C@@H](Cc2ccccc2)NC(=O)CC2(CCCCC2)SSC[C@@H](C(=O)N2CCC[C@H]2C(=O)N[C@@H](CCCN=C(N)N)C(=O)NCC(N)=O)NC(=O)[C@H](CC(N)=O)NC1=O` ([dF]FINCPRG-NH2; linker N-5 via X1) [listing 1 of 2 here] gave an ED50 of 0.87 M.

Organism: Rattus norvegicus
Assay: Antidiuretic action in water-loaded rats under ethanol anesthesia.
Assay type: functional, organism-based
Settings: Urine, read-out: pA2 (converted)
How it was run: as §1

`CC[C@H](C)[C@@H]1NC(=O)[C@H](Cc2ccccc2)NC(=O)[C@@H](Cc2c[nH]c3ccccc23)NC(=O)CC2(CCCCC2)SSC[C@@H](C(=O)N2CCC[C@H]2C(=O)N[C@@H](CCCN=C(N)N)C(=O)NCC(N)=O)NC(=O)[C@H](CC(N)=O)NC1=O` [listing 2 of 2 here] and `CC[C@H](C)[C@@H]1NC(=O)[C@H](Cc2ccccc2)NC(=O)[C@@H](Cc2ccccc2)NC(=O)CC2(CCCCC2)SSC[C@@H](C(=O)N2CCC[C@H]2C(=O)N[C@@H](CCCN=C(N)N)C(=O)NCC(N)=O)NC(=O)[C@H](CC(N)=O)NC1=O` ([dF]FINCPRG-NH2; linker N-5 via X1) [listing 2 of 2 here] are within 1.5-fold of each other in Kb: 7.94 nM for the first, 8.13 nM for the second.

Work on `CC[C@H](C)[C@@H]1NC(=O)[C@@H](Cc2c[nH]c3ccccc23)NC(=O)CC2(CCCCC2)SSC[C@@H](C(=O)N2CCC[C@H]2C(=O)N[C@@H](CCCN=C(N)N)C(=O)NCC(N)=O)NC(=O)[C@H](CC(N)=O)NC(=O)[C@H](CCC(N)=O)NC1=O` ([dW]IQNCPRG-NH2; linker N-5 via X1) [listing 2 of 2 here] yielded a Kb of over 1380 nM.

Organism: Rattus norvegicus
Assay: Competitive antagonist action against oxytocin contractile action in rat uterus(in vitro)
Assay type: functional
Settings: read-out: pA2 (converted)
How it was run: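 Isolated uteri from rats in natural estrus, incubated in Van Dyke-Hastings solution with 0.5 mM Mg²⁺. Isometric contractions to synthetic OT recorded by force transducer; response quantified by integrating area under peaks. pA₂ determined by Schild method; at least four separate assays per antagonist.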

`CC[C@H](C)[C@@H]1NC(=O)[C@@H](Cc2c[nH]c3ccccc23)NC(=O)CC2(CCCCC2)SSC[C@@H](C(=O)N2CCC[C@H]2C(=O)N[C@@H](CCCN=C(N)N)C(=O)NCC(N)=O)NC(=O)[C@H](CC(N)=O)NC(=O)[C@H](C(C)C)NC1=O` [listing 2 of 2 here] and `CC[C@H](C)[C@@H]1NC(=O)[C@@H](Cc2c[nH]c3ccccc23)NC(=O)CC2(CCCCC2)SSC[C@@H](C(=O)N2CCC[C@H]2C(=O)N[C@@H](CCCN=C(N)N)C(=O)NCC(N)=O)NC(=O)[C@H](CC(N)=O)NC(=O)[C@H]([C@@H](C)O)NC1=O` [listing 2 of 2 here] are within 1.5-fold of each other in Kb: 26.3 nM for the first, 33.1 nM for the second.

`CC[C@H](C)[C@@H]1NC(=O)[C@H](Cc2ccccc2)NC(=O)[C@@H](Cc2c[nH]c3ccccc23)NC(=O)CC2(CCCCC2)SSC[C@@H](C(=O)N2CCC[C@H]2C(=O)N[C@@H](CCCN=C(N)N)C(=O)NCC(N)=O)NC(=O)[C@H](CC(N)=O)NC1=O` [listing 2 of 2 here] and `CC[C@H](C)[C@@H]1NC(=O)[C@H](Cc2ccc(Cl)cc2)NC(=O)[C@@H](Cc2c[nH]c3ccccc23)NC(=O)CC2(CCCCC2)SSC[C@@H](C(=O)N2CCC[C@H]2C(=O)N[C@@H](CCCN=C(N)N)C(=O)NCC(N)=O)NC(=O)[C@H](CC(N)=O)NC1=O` [listing 2 of 2 here] are within 1.5-fold of each other in Kb: 30.9 nM for the first, 36.3 nM for the second.

`CC[C@H](C)[C@@H]1NC(=O)[C@H]([C@@H](C)CC)NC(=O)[C@@H](Cc2c[nH]c3ccccc23)NC(=O)CC2(CCCCC2)SSC[C@@H](C(=O)N2CCC[C@H]2C(=O)N[C@@H](CCCN=C(N)N)C(=O)NCC(N)=O)NC(=O)[C@H](CC(N)=O)NC1=O` [listing 2 of 2 here] and `CC[C@H](C)[C@@H]1NC(=O)[C@H](Cc2ccccc2)NC(=O)[C@@H](Cc2ccccc2)NC(=O)CC2(CCCCC2)SSC[C@@H](C(=O)N2CCC[C@H]2C(=O)N[C@@H](CCCN=C(N)N)C(=O)NCC(N)=O)NC(=O)[C@H](CC(N)=O)NC1=O` ([dF]FINCPRG-NH2; linker N-5 via X1) [listing 2 of 2 here] are within 1.5-fold of each other in Kb: 34.7 nM for the first, 44.7 nM for the second.

`NC(=O)CC[C@@H]1NC(=O)[C@H](Cc2ccccc2)NC(=O)[C@@H](Cc2c[nH]c3ccccc23)NC(=O)CC2(CCCCC2)SSC[C@@H](C(=O)N2CCC[C@H]2C(=O)N[C@@H](CCCN=C(N)N)C(=O)NCC(N)=O)NC(=O)[C@H](CC(N)=O)NC1=O` [listing 2 of 2 here] and `CCNC(=O)CNC(=O)[C@H](CCCN=C(N)N)NC(=O)[C@@H]1CCCN1C(=O)[C@@H]1CSSC2(CCCCC2)CC(=O)N[C@H](Cc2c[nH]c3ccccc23)C(=O)N[C@@H](Cc2ccccc2)C(=O)N[C@@H](CCC(N)=O)C(=O)N[C@@H](CC(N)=O)C(=O)N1` [listing 2 of 2 here] are within 1.5-fold of each other in Kb: 26.3 nM for the first, 32.4 nM for the second.

In the case of `CC[C@H](C)[C@@H]1NC(=O)[C@H](Cc2ccccc2)NC(=O)[C@@H](Cc2c[nH]c3ccccc23)NC(=O)CC2(CCCCC2)SSC[C@@H](C(=O)N2CC=C[C@H]2C(=O)N[C@@H](CCCN=C(N)N)C(=O)NCC(N)=O)NC(=O)[C@H](CC(N)=O)NC1=O` [listing 2 of 2 here], the Kb is reported as 38 nM.
